Results published in ChEMBL document CHEMBL4382255, “Design, synthesis and activity of Mnk1 and Mnk2 selective inhibitors containing thieno[2,3-d]pyrimidine scaffold” (Eur J Med Chem, 2019).
Activity calls are given as the source filed them. Unless noted, the rule behind the calls is not given here.

Key:
[1] = species: Mus musculus; test: Inhibition of MNK in mouse 3T3L1 cells assessed as reduction of eIF4E phosphorylation at 0.1 uM after 2 hrs by Western blot analysis; format: cell-based
Outline: (§1)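 Mouse 3T3-L1 pre-adipocytes (DMEM high glucose, 10% heat-inactivated FBS, 37 °C, 5% CO₂) treated 2 h with compounds at 3 μM or lower concentrations down to 0.1 μM final; DMSO vehicle 0.03-0.05% final. RIPA lysates cleared, equal protein resolved by SDS-PAGE, immunoblotted for P-eIF4E and total eIF4E, fluorescent secondary detection.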

[2] = target: MAP kinase-interacting serine/threonine-protein kinase 1 (Mus musculus) (UniProt O08605); test: Inhibition of MNK1 in C57BL/6J mouse embryonic fibroblasts assessed as decrease in eIF4E phosphorylation at 0.1 to 0.3 uM after 2 hrs by Western blot analysis relative to control
Outline: (§2)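 MEFs from E13.5 C57BL/6J embryos, wild-type, MNK1-KO or MNK2-KO (DMEM, 10% FBS), treated 2 h with inhibitor at indicated concentrations, including a lower-concentration series in MNK1-KO cells; CGP57380 at 50 μM as reference. Lysates analysed by SDS-PAGE/western blot for P-eIF4E; quantified from three independent experiments, SEM.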

[3] = species: Mus musculus; test: Inhibition of mTORC1 in mouse 3T3L1 cells assessed as reduction in 4EBP1 at Ser65 residue phosphorylation at 0.1 to 5 uM after 2 hrs by Western blot analysis; format: cell-based
Outline: (§3)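 3T3-L1 cells treated 2 h with inhibitor at indicated concentrations (DMSO <0.05% v/v). RIPA lysates, equal protein by Bradford, SDS-PAGE and western blot with phospho-specific antibodies (ERK, RSK, PKB Ser473, 4E-BP1, rpS6); fluorescent secondary imaging. Quantified from three independent experiments, SEM error bars.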

[4] = target: MAP kinase-interacting serine/threonine-protein kinase 1 (Mus musculus) (UniProt O08605); test: Inhibition of MNK1 in C57BL/6J mouse embryonic fibroblasts assessed as decrease in eIF4E phosphorylation at 5 uM after 2 hrs by Western blot analysis; outline: as §2
[5] = target: MAP kinase-interacting serine/threonine-protein kinase 1 (Homo sapiens) (UniProt Q9BUB5); test: Inhibition of GST-fused MNK1a (unknown origin) expressed in HEK293 cells using eIF4E as substrate after 30 mins by Western blot analysis; format: cell-based
Outline: (§4)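 GST-MNK1a or GST-MNK2a expressed in transfected HEK293 cells, purified by glutathione pull-down. Incubated in 25 mM Tris-HCl pH 7.5, 50 mM KCl, 2 mM MgCl₂ with 20 µM ATP and 65 ng E. coli-expressed eIF4E, 30 °C, 30 min, ± inhibitor. Stopped with sample buffer; immunoblotted for P-eIF4E Ser209, eIF4E and GST. Conditions pre-set within linear range.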

[6] = target: MAP kinase-interacting serine/threonine-protein kinase 2 (Mus musculus) (UniProt Q8CDB0); test: Inhibition of MNK2 in MNK1-knockout C57BL/6J mouse embryonic fibroblasts assessed as decrease in eIF4E phosphorylation at 0.5 uM after 2 hrs by Western blot analysis; outline: as §2
[7] = species: Mus musculus; test: Inhibition of mTORC2 in mouse 3T3L1 cells assessed as reduction in PKB phosphorylation at Ser473 residue at 0.1 to 5 uM after 2 hrs by Western blot analysis; format: cell-based; outline: as §3
[8] = species: Mus musculus; test: Inhibition of mTORC1 in mouse 3T3L1 cells assessed as reduction in rpS6 phosphorylation at Ser240/244 residues at 0.1 to 5 uM after 2 hrs by Western blot analysis; format: cell-based; outline: as §3
[9] = target: MAP kinase-interacting serine/threonine-protein kinase 2 (Mus musculus) (UniProt Q8CDB0); test: Inhibition of MNK2 in C57BL/6J mouse embryonic fibroblasts assessed as decrease in eIF4E phosphorylation at 5 uM after 2 hrs by Western blot analysis; outline: as §2
[10] = species: Mus musculus; test: Inhibition of ERK signalling in mouse 3T3L1 cells assessed as reduction in RSK phosphorylation at […] residue at 0.1 to 5 uM after 2 hrs by Western blot analysis; format: cell-based; outline: as §3
[11] = target: T1, MAP kinase-interacting serine/threonine-protein kinase 1/2 (Homo sapiens) (UniProt Q9HBH9+Q9BUB5); test: Inhibition of MNK in human MDA-MB-231 cells assessed as decrease in eIF4E phosphorylation at 1 uM after 2 hrs by Western blot analysis; format: cell-based
Outline: (§5)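 MDA-MB-231 cells treated with inhibitor at indicated concentrations for 2 h, or at 3 μM for times up to 72 h (DMSO vehicle <0.05%). Cells lysed in RIPA buffer; supernatants analysed by SDS-PAGE and western blot for P-eIF4E and total eIF4E. CGP57380 at 30 μM as reference.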

[12] = target: MAP kinase-interacting serine/threonine-protein kinase 1 (Mus musculus) (UniProt O08605); test: Inhibition of MNK1 in MNK2-knockout C57BL/6J mouse embryonic fibroblasts assessed as decrease in eIF4E phosphorylation at 0.3 to 5 uM after 2 hrs by Western blot analysis; outline: as §2
[13] = target: T2, Mitogen-activated protein kinase 1 and 3 (ERK2 and ERK1) (Mus musculus) (UniProt P63085+Q63844); test: Inhibition of ERK1/2 phosphorylation at Thr202/Tyr204 residues in mouse 3T3L1 cells at 0.1 to 5 uM after 2 hrs by Western blot analysis; format: cell-based; outline: as §3
[14] = test system: 3T3-L1; test: Effect on total eIF4E protein level in mouse 3T3L1 cells at 3 uM after 2 hrs by Western blot analysis; format: ADME, cell-based; settings: 3t3-l1, 2 h; outline: as §1
[15] = target: MAP kinase-interacting serine/threonine-protein kinase 2 (Mus musculus) (UniProt Q8CDB0); test: Inhibition of MNK2 in MNK1-knockout C57BL/6J mouse embryonic fibroblasts assessed as decrease in eIF4E phosphorylation at 0.003 to 0.03 uM after 2 hrs by Western blot analysis; outline: as §2
[16] = species: Mus musculus; test: Inhibition of MNK in mouse 3T3L1 cells assessed as reduction of eIF4E phosphorylation at 3 uM after 2 hrs by Western blot analysis; format: cell-based; outline: as §1
[17] = test system: MDA-MB-231; test: Antimigratory activity against human MDA-MB-231 cells after 24 hrs by DAPI staining-based Transwell assay; format: functional, cell-based
Outline: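 MDA-MB-231 cells pre-treated with inhibitor 60 min, then 3 x 10⁵ cells seeded into 8 μm-pore Transwell inserts pre-coated with 10 μg/ml collagen (collagen as attractant). After 24 h, migrated cells in bottom well stained with DAPI, imaged at ×10 and counted. Triplicate assays, mean ± SEM.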

[18] = target: MAP kinase-interacting serine/threonine-protein kinase 2 (Homo sapiens) (UniProt Q9HBH9); test: Inhibition of GST-fused MNK2a (unknown origin) expressed in HEK293 cells using eIF4E as substrate after 30 mins by Western blot analysis; format: cell-based; outline: as §4
[19] = target: T1, MAP kinase-interacting serine/threonine-protein kinase 1/2 (Homo sapiens); test: Inhibition of MNK in human MDA-MB-231 cells assessed as decrease in eIF4E phosphorylation at 3 uM up to 72 hrs by Western blot analysis; format: cell-based; outline: as §5
[20] = Inhibition in C57BL/6J mouse embryonic fibroblasts assessed as decrease in eIF4E phosphorylation at 0.1 to 0.3 uM after 2 hrs by Western blot analysis relative to control
[21] = target: T2, Mitogen-activated protein kinase 1 and 3 (ERK2 and ERK1) (Mus musculus); test: Stimulation of ERK1/2 phosphorylation at Thr202/Tyr204 residues in mouse 3T3L1 cells at 0.1 to 5 uM after 2 hrs by Western blot analysis; format: cell-based; outline: as §3
[22] = species: Mus musculus; test: Stimulation of ERK signalling in mouse 3T3L1 cells assessed as increase in RSK phosphorylation at […] residue at 0.1 to 5 uM after 2 hrs by Western blot analysis; format: cell-based; outline: as §3
[23] = test system: MDA-MB-231; test: Cell cycle arrest in human MDA-MB-231 cells at 0.3 to 6 uM after 2 hrs by propidium iodide staining-based flow cytometric analysis; format: ADME; settings: mda-mb-231, 2 h
Outline: (§6)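 MDA-MB-231 cells seeded at 5 x 10^5 cells/well, allowed 24 h to attach, then treated with inhibitor or vehicle. Harvested at ~70% confluence, fixed in methanol ≥2 h, stained with 1 µg/ml propidium iodide; ~20,000 cells analysed by flow cytometry for cell-cycle phase proportions including sub-G0. Mean ± SEM, n=5.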

[24] = test system: MDA-MB-231; test: Cell cycle arrest in human MDA-MB-231 cells assessed as accumulation of cells at sub-G0 phase at 0.3 to 6 uM after 2 hrs by propidium iodide staining-based flow cytometric analysis; format: ADME; settings: mda-mb-231, 2 h; outline: as §6

MAP kinase-interacting serine/threonine-protein kinase 1 (Mus musculus), sequence (O08605 whole entry, the tested form may be a part): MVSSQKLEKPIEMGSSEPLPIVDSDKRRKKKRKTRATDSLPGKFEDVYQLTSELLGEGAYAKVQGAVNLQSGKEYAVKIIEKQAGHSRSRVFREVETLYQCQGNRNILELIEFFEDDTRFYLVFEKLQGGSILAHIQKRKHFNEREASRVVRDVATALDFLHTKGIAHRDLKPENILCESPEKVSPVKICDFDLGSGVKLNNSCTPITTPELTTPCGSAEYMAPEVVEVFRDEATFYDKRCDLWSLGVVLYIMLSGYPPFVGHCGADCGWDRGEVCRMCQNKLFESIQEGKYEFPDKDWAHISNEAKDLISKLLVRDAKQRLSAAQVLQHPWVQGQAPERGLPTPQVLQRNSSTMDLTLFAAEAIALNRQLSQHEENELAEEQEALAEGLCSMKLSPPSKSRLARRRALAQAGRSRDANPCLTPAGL
MAP kinase-interacting serine/threonine-protein kinase 2 (Mus musculus), sequence (Q8CDB0 whole entry): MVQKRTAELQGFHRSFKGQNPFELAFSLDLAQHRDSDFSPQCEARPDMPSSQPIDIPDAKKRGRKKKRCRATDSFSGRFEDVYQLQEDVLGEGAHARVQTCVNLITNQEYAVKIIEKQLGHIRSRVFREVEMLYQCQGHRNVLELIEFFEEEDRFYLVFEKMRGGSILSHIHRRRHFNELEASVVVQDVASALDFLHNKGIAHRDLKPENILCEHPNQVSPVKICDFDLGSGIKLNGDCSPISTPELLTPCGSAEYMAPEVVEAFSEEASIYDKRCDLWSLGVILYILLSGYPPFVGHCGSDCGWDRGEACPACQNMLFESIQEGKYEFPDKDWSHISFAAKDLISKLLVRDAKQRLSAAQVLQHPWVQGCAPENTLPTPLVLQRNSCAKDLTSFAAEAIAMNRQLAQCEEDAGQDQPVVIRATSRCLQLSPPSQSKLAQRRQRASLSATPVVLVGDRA
T2 sequence (P63085 whole entry, looked up): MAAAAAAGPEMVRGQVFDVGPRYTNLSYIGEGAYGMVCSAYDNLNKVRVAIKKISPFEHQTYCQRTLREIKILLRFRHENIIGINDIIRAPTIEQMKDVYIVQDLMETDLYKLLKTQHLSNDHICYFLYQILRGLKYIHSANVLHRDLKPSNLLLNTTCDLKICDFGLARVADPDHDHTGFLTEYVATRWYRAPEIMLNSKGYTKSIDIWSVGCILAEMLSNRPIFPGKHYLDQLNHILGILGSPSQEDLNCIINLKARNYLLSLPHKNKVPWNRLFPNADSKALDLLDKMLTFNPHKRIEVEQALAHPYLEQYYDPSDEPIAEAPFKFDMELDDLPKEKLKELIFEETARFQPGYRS
T2 sequence (Q63844 whole entry, looked up): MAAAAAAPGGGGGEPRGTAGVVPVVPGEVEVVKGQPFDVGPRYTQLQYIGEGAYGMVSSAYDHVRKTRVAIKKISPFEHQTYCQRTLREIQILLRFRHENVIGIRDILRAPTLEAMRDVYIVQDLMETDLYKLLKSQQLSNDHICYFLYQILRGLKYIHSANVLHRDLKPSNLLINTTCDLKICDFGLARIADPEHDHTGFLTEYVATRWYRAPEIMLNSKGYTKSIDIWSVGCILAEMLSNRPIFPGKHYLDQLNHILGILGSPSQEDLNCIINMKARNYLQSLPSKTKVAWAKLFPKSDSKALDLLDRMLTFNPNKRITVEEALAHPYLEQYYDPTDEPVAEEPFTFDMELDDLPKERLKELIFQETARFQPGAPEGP
MAP kinase-interacting serine/threonine-protein kinase 2 (Homo sapiens), sequence (Q9HBH9 whole entry, looked up, the tested form may be a part): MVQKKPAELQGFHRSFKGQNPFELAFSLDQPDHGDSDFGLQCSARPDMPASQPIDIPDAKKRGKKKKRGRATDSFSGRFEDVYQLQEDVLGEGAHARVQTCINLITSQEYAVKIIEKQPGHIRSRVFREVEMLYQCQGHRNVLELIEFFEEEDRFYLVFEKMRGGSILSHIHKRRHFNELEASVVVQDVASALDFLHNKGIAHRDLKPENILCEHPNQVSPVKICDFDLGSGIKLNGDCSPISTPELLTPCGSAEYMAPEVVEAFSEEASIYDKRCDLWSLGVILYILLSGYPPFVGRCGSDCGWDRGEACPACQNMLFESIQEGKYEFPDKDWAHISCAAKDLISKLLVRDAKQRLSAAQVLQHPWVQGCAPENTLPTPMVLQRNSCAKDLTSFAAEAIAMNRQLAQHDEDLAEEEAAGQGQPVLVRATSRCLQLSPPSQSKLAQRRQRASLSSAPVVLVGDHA
MAP kinase-interacting serine/threonine-protein kinase 1 (Homo sapiens), sequence (Q9BUB5 whole entry, looked up, the tested form may be a part): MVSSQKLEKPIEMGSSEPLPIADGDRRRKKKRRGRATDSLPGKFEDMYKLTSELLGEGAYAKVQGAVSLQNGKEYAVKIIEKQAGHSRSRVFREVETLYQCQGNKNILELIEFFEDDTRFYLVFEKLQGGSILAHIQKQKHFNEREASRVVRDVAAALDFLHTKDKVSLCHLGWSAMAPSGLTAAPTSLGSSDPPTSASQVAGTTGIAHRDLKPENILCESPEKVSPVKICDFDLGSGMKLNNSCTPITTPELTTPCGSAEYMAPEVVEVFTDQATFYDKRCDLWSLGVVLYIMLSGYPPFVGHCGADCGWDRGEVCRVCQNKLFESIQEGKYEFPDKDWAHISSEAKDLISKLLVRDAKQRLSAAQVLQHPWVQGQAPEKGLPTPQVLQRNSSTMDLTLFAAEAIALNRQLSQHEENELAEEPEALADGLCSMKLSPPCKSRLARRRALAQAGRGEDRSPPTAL

SMILES	inhibition of eIF4E phosphorylation (active/not active) [1]	inhibition [2] [%]	inhibition [3]	inhibition [4] [%]	inhibition [5]	inhibition [6]	inhibition [7]	inhibition [8]	inhibition [9] [%]	inhibition [11] [%]	inhibition [12]	Activity [14]	inhibition [15]	MNK inhibition (active/not active) [16]	inhibition [17]	inhibition [18]	inhibition [19]	further results
Cc1c(C(=O)NCCCN(C)C)sc2ncnc(Nc3ccc(F)cc3OC(C)CF)c12 (stereo unspecified)	Active	50	inactive	100	Active	Active	inactive	inactive	100	100	Active	Non-Toxic	Active	Active	Active	Active	Active	inhibition [10]: inactive; inhibition [13]: inactive
Cc1c(C(=O)NCCCN2CCCC2)sc2ncnc(Nc3ccc(F)cc3OC(C)C)c12	Active	50	inactive	100	Active	Active	inactive	inactive	100	100	Active	Non-Toxic	Active	Active	Active	Active	Active	inhibition [20]: 50%; Activity [21]: Active; Activity [22]: Active; Activity [23]: Non-Toxic; Activity [24]: Non-Toxic
